Here are results for two compounds from ChEMBL document CHEMBL4017537, “Discovery of a Potent and Specific M. tuberculosis Leucyl-tRNA Synthetase Inhibitor: (S)-3-(Aminomethyl)-4-chloro-7-(2-hydroxyethoxy)benzo[c][1,2]oxaborol-1(3H)-ol (GSK656)” (J Med Chem, 2017).

SMILES strings stand for the structures.

Data set [1] relates to Mus musculus. Put plainly: Dose normalized AUC (0 to 24 hrs) in CD-1 mouse at 5 mg/kg administered via oral gavage by LC-MS/MS analysis. The class given is ADME, organism-based. The note with it: in vivo.
Data set [2] concerns Mycobacterium tuberculosis. Nature of the data set: Antimicrobial activity against Mycobacterium tuberculosis H37Rv infected in C57BL/6J mouse assessed as 2 log reduction in bacterial load in lungs administered qd for 8 consecutive days starting on day 1 post infection measured 24 hrs post last dose. The data set is classed as functional.
Data set [3] can be described thus: Volume of distribution at steady state in CD-1 mouse at 5 mg/kg, iv after 24 hrs by LC-MS/MS analysis. The class given is ADME, organism-based. The note with it: in vivo, read-out: Vdss.
The nature of data set [4]: Tmax in CD-1 mouse at 5 mg/kg administered via oral gavage after 24 hrs by LC-MS/MS analysis. The class given is ADME, organism-based. The note with it: in vivo.
A short description of data set [5]: AUC (0 to infinity) in CD-1 mouse at 5 mg/kg, iv after 24 hrs by LC-MS/MS analysis. The data set is classed as ADME, organism-based. The arrangement: dose 5 mg/kg, route intravenous, time infinity. The note with it: in vivo.
Data set [6] has as its system Mycobacterium tuberculosis. Nature of the data set: Antimicrobial activity against Mycobacterium tuberculosis H37Rv. The data set is classed as functional.
Data set [7] deals with T1, Leucine--tRNA ligase (Mycobacterium tuberculosis (strain ATCC 25618 / H37Rv), UniProt P9WFV1).
T1 sequence (P9WFV1 whole entry): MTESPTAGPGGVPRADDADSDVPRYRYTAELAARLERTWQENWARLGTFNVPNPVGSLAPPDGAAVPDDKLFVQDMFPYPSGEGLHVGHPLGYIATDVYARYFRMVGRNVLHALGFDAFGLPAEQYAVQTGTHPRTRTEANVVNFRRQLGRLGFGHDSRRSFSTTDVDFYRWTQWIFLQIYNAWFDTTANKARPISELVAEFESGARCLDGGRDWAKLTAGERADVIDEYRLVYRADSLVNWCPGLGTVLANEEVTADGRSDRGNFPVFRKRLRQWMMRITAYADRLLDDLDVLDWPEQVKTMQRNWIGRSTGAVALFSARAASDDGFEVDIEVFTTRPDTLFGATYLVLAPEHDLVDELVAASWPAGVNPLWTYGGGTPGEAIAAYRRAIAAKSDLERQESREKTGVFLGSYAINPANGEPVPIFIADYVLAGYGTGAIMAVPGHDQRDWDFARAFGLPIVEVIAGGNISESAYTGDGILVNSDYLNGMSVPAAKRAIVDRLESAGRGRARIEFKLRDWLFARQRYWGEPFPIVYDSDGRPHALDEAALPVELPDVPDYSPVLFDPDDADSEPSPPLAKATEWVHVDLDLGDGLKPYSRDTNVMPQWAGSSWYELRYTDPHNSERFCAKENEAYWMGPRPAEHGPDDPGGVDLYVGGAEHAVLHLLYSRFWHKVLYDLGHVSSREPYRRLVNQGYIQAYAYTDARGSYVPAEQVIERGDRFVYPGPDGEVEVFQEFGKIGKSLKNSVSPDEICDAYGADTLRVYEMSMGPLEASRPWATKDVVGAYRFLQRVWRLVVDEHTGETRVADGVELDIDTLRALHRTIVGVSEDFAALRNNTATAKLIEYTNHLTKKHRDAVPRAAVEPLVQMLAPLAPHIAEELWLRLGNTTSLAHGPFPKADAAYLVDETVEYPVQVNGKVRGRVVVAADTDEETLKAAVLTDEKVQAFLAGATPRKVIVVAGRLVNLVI
Put plainly: Inhibition of Mycobacterium tuberculosis H37Rv N-terminal 6His-tagged LeuRS expressed in Escherichia coli BL21(DE3) assessed as L-[14C]leucine incorporation in to Escherichia coli tRNA after 20 mins by liquid scintillation counting analysis. The method in brief: (§1)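 N-terminal His6-tagged LeuRS expressed in E. coli BL21(DE3), codon-optimized. 50 mM HEPES-KOH pH 8.0, 30 mM MgCl2, 30 mM KCl, 13 μM L-[14C]leucine, 15 μM tRNA (E. coli total; brewer's yeast for human cytoplasmic enzyme), 0.02% BSA, 1 mM DTT, 30 °C. Inhibitor preincubated 20 min, started with 4 mM ATP, TCA-quenched after 7 min, filtered, scintillation counted; four-parameter logistic IC50.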

Data set [8] can be described thus: Cmax in CD-1 mouse at 5 mg/kg administered via oral gavage after 24 hrs by LC-MS/MS analysis. The data set is classed as ADME, organism-based. On the set-up: dose 5 mg/kg, route oral. The note with it: in vivo.
In data set [9] the test system is Mus musculus. Nature of the data set: Dose normalized AUC (0 to infinity) in CD-1 mouse at 5 mg/kg, iv after 24 hrs by LC-MS/MS analysis. The data set is classed as ADME, organism-based. Particulars: in vivo.
Data set [10] in a line: Half life in CD-1 mouse at 5 mg/kg, iv after 24 hrs by LC-MS/MS analysis. The class given is ADME, organism-based. The note with it: in vivo.
Data set [11] concerns the target T2, Leucine--tRNA ligase, cytoplasmic (Homo sapiens, UniProt Q9P2J5). Nature of the data set: Inhibition of cytoplasmic LeuRS in human HepG2 cells assessed as reduction in protein synthesis preincubated for 48 hrs followed by L-[14C]leucine addition measured after 3 hrs by liquid scintillation counting analysis. The data set is classed as cell-based. An outline of the steps:
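HepG2 cells in DMEM/10% FCS, 3000 cells/well, exposed to compound dilutions (0.5% DMSO final) for 48 h at 37 °C. Medium then replaced with fresh medium containing 0.5 μCi L-[14C]leucine and the same compound levels for 3 h. Cells trypsinised, precipitated in ice-cold 20% TCA, filtered, washed, scintillation counted; curve-fit EC50; mean of at least duplicates.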

Data set [12] has as its target T3, Leucine--tRNA ligase, mitochondrial (Homo sapiens, UniProt Q15031).
T3 sequence (Q15031 whole entry): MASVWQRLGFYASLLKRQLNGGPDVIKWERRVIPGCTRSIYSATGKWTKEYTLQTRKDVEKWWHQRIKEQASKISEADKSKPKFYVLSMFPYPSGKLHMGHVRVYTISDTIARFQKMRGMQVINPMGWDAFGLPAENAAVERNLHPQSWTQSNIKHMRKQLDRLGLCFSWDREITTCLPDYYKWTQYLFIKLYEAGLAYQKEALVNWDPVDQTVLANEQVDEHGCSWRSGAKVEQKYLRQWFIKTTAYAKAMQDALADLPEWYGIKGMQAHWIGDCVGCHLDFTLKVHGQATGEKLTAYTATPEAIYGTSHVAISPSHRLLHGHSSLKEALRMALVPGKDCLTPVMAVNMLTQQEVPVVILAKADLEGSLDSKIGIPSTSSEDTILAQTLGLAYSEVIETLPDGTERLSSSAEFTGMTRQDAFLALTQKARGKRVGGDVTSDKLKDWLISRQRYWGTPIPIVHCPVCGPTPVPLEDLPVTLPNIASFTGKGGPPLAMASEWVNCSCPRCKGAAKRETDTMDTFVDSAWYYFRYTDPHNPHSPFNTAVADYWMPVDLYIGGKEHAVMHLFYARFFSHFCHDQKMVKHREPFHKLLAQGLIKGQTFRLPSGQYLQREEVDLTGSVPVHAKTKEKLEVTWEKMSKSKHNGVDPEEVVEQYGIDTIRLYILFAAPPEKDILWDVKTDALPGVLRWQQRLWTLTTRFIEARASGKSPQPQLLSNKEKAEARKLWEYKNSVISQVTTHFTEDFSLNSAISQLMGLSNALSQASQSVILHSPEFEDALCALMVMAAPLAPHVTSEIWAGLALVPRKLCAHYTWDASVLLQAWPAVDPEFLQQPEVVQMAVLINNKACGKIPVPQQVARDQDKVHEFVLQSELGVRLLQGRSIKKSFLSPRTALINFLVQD
Put plainly: Inhibition of human N-terminal 6His-tagged mitochondrial LeuRS expressed in Escherichia coli BL21(DE3) assessed as L-[14C]leucine incorporation in to Escherichia coli tRNA after 20 mins by liquid scintillation counting analysis. An outline of the steps:
as §1

The test system of data set [13] is cytoplasmic LeuRS. Put plainly: Selectivity index, ratio of EC50 for inhibition of cytoplasmic LeuRS in HepG2 cells assessed as reduction in protein synthesis to MIC for Mycobacterium tuberculosis H37Rv. The class given is toxicity, cell-based. The note with it: human, read-out: Selectivity Index. An outline of the steps:
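Ratio of HepG2 protein-synthesis EC50 to MIC against M. tuberculosis H37Rv.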

Data set [14] is described as follows: Clearance in CD-1 mouse at 5 mg/kg, iv after 24 hrs by LC-MS/MS analysis. The note with it: in vivo. The data set is classed as ADME, organism-based.
A short description of data set [15]: Oral bioavailability in CD-1 mouse at 5 mg/kg administered via gavage after 24 hrs by LC-MS/MS analysis. The class given is ADME, organism-based. The note with it: in vivo.
The nature of data set [16]: AUC (0 to 24 hrs) in CD-1 mouse at 5 mg/kg administered via oral gavage by LC-MS/MS analysis. The data set is classed as ADME, organism-based. On the set-up: time < 24 hr, dose 5 mg/kg, route oral. The note with it: in vivo.
In data set [17] the test system is HepG2. Put plainly: Cytotoxicity against human HepG2 cells assessed as reduction in cell viability after 48 hrs by CellTiter-Glo assay. The data set is classed as cell-based. The note with it: HepG2, 48 h. The method in brief:
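HepG2 cells seeded at 10 000/well in EMEM with 5% FCS and 2 mM glutamine. After 24 h, ten 1:2 serial compound dilutions (0.5% DMSO final) added in duplicate for 48 h. Read-out by CellTiter-Glo luminescence per table footnote; the method text also describes resazurin fluorescence (ex 515/em 590 nm). Sigmoidal variable-slope fit.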
On the technique in general: Cellular ATP, detected with luciferase, serves as a proxy for viable cell number.

Data set [18] addresses T2, Leucine--tRNA ligase, cytoplasmic. Put plainly: Inhibition of human N-terminal 6His-tagged cytoplasmic LeuRS expressed in Escherichia coli BL21(DE3) assessed as […] after 20 mins by liquid scintillation counting analysis.
The test system of data set [19] is Mycobacterium tuberculosis. Put plainly: Antimicrobial activity against Mycobacterium tuberculosis H37Rv infected in C57BL/6J mouse assessed as bacterial load in lungs at 100 mg/kg qd administered for 8 consecutive weeks starting from 6 weeks post infection measured 24 hrs post last dose (reference value: 6.4 +/- 0.3 log10CFU). The class given is functional. The method in brief: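 C57BL/6J mice infected intratracheally with ~10² CFU M. tuberculosis H37Rv. Dosed QD, 7 days/week, for 8 weeks starting 6 weeks post-infection; killed ≥24 h after last dose. Lung homogenates plated on 7H11/10% OADC for 21 days at 37 °C. n = 3 per dose group, 7 for controls; mean (SD); ANOVA with Dunnett's test versus 14-week untreated.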

T2 sequence (Q9P2J5 whole entry): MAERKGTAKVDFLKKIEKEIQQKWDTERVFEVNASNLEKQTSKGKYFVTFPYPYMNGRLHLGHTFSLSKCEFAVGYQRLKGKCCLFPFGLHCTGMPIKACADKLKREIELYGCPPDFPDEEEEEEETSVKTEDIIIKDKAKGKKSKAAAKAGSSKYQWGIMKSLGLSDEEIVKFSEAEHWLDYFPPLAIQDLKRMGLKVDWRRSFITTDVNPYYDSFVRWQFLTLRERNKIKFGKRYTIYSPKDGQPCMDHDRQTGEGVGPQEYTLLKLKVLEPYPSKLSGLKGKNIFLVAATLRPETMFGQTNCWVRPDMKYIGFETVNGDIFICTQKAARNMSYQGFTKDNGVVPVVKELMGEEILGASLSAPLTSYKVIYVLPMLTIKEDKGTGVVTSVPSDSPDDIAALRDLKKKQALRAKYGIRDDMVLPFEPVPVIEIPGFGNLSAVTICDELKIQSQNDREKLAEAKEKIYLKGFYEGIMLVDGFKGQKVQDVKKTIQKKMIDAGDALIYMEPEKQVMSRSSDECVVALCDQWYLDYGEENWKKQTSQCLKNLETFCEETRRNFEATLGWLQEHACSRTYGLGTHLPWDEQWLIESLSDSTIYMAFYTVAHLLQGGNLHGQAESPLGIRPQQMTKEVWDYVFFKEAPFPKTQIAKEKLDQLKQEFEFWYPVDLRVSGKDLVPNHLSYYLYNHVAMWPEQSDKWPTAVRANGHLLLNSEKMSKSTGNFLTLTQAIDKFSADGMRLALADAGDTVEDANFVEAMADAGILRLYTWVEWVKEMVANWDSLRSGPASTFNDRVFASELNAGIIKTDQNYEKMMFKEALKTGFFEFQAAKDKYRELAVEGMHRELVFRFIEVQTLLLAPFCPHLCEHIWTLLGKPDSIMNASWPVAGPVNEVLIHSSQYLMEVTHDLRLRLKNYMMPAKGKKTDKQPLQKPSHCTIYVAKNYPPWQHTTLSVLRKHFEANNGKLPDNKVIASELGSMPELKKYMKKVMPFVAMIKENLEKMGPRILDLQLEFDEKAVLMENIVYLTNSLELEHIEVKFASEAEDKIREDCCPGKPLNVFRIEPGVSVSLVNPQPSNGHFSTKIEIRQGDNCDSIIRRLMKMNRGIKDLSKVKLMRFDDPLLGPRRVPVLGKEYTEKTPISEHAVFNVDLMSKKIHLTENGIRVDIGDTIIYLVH

For `COc1ccc(Br)c2c1B(O)O[C@@H]2CN.Cl`, the AUC/dose in data set [1] was 0.84 µg·h/mL; in data set [9] it was 1.17 µg·h/mL/mg/kg. The ED99 in data set [2] is 3.8 mg/kg. In addition, the Vd in [3] worked out at 2.5 L/kg. The Tmax in data set [4] was determined as 15 min. For the same compound, the AUC(0-inf) in data set [5] was found to be 5840 ng·h/mL. The compound further yielded an MIC in data set [6] of 0.1 µM. The IC50 in [7] is 74 nM; in data set [12] it was greater than 300 µM; in data set [18] it was greater than 300 µM. In data set [8], the peak level (Cmax) was 980 ng/mL. The half-life in data set [10] was 144 min. The EC50 amounted to 97 µM in [11] and 74.5 µM in data set [17]. Further, the selectivity ratio in [13] stood at 970. In [14], this compound had a clearance of 14.2 mL/min/kg. This compound gave a bioavailability in data set [15] of 72%. The compound also returned an AUC(0-t) at 24 h in [16] of 4210 ng·h/mL.

As to `CC(=O)NC[C@H]1CN(c2ccc(N3CCOCC3)c(F)c2)C(=O)O1` [LINEZOLID], in [19], the Activity is recorded as 3.9 log10CFU.

The term Tmax denotes the time at which the peak concentration occurs. The term AUC(0-inf) denotes the area under the concentration-time curve extrapolated to infinity. High values mean high exposure, low ones low exposure. The MIC is the lowest concentration that inhibits growth of the organism. Low readings indicate greater potency, high ones weaker potency. Broadly, the IC50 is the midpoint of a concentration-inhibition curve. One may read the Cmax as the maximum level reached in the sampled fluid or tissue. For orientation: half-life means the time in which the quantity being followed falls by half. A low value points to rapid decline. The EC50 is the concentration needed to bring the measured effect to its halfway point. A word on the clearance: it is the volume of plasma or blood freed of the substance per unit of time. High values mean efficient removal, low ones inefficient removal. In general, bioavailability refers to the share of a dose that reaches the circulation, judged against a reference dose that is usually intravenous. Low readings indicate poor availability, high ones good availability. As a reminder, the AUC(0-t) is exposure summed from dosing to a finite time, without extrapolation to infinity. Lower therefore signals less exposure.
